Data reported in ChEMBL document CHEMBL4052686, “Synthesis and antibacterial activity of 5-methylphenanthridium derivatives as FtsZ inhibitors” (2017).
≈ marks a conversion by molar mass, not a printed value. Calls of active or inactive are those of the source. The rule behind the calls is not given here.

Tests used:
[1] = tested on: Staphylococcus epidermidis; experiment: Antibacterial activity against penicillin-resistant Staphylococcus epidermidis clinical isolates incubated for 24 hrs by tube-dilution method; format: functional
Staphylococcus aureus [2] = experiment: Antibacterial activity against penicillin-resistant Staphylococcus aureus clinical isolates incubated for 24 hrs by tube-dilution method; format: functional
Staphylococcus aureus [3] = experiment: Antibacterial activity against penicillin-susceptible Staphylococcus aureus ATCC 25923 incubated for 24 hrs by tube-dilution method; format: functional; details: ATCC 25923, 24 h
Procedure, shortened: (§1)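 MIC by tube dilution per NCCLS; B. subtilis ATCC9372, E. coli ATCC25922, P. aeruginosa ATCC27853 and S. aureus ATCC25923 are penicillin-susceptible strains.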

Bacillus subtilis [4] = experiment: Inhibition of FtsZ in penicillin-susceptible Bacillus subtilis ATCC 9372 assessed as lowest drug concentration causing inhibition of cell division incubated for 5 hrs by phase-contrast light microscopy
Procedure, shortened: (§2)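 Cell division inhibition judged from bacterial cell morphology under phase-contrast light microscopy, scored as lowest concentration altering division; penicillin-susceptible strains B. subtilis ATCC9372, E. coli ATCC25922, P. aeruginosa ATCC27853, S. aureus ATCC25923.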

Escherichia coli [5] = experiment: Antibacterial activity against penicillin-susceptible Escherichia coli ATCC 25922 incubated for 24 hrs by tube-dilution method; format: functional; details: ATCC 25922, 24 h; procedure, shortened: as §1
Escherichia coli [6] = experiment: Inhibition of FtsZ in penicillin-susceptible Escherichia coli ATCC 25922 assessed as lowest drug concentration causing inhibition of cell division incubated for 5 hrs by phase-contrast light microscopy; procedure, shortened: as §2
Streptococcus pyogenes [7] = experiment: Antibacterial activity against penicillin-susceptible Streptococcus pyogenes clinical isolates incubated for 24 hrs by tube-dilution method; format: functional
Bacillus subtilis [8] = experiment: Potency index, ratio of MIC for oxacillin sodium to MIC for test compound against penicillin-susceptible Bacillus subtilis ATCC 9372 incubated for 24 hrs by tube-dilution method; format: functional
Staphylococcus aureus [9] = experiment: Antibacterial activity against […] Staphylococcus aureus ATCC 29213 incubated for 24 hrs by tube-dilution method; format: functional; details: ATCC 29213, 24 h
Procedure, shortened: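 Broth tube-dilution MIC run as NCCLS recommends, against the […] S. aureus strain ATCC29213.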

Bacillus subtilis [10] = experiment: Antibacterial activity against penicillin-susceptible Bacillus subtilis ATCC 9372 incubated for 24 hrs by tube-dilution method; format: functional; details: ATCC 9372, 24 h; procedure, shortened: as §1
Streptococcus pyogenes [11] = experiment: Antibacterial activity against penicillin-resistant Streptococcus pyogenes clinical isolates incubated for 24 hrs by tube-dilution method; format: functional
Sus scrofa = organism: Sus scrofa; experiment: Induction of porcine tubulin polymerisation at 2 times MIC for penicillin-resistant Staphylococcus aureus by fluorescence microscopy
Procedure, shortened: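 Polymerisation of mammalian tubulin measured with a commercial tubulin assay kit, read by fluorescence of the kit reporter, with paclitaxel as the positive control for enhanced polymerisation.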

Bacillus subtilis [12] = experiment: Potency index, ratio of MIC for ciprofloxaxin to MIC for test compound against penicillin-susceptible Bacillus subtilis ATCC 9372 incubated for 24 hrs by tube-dilution method; format: functional
Streptococcus pyogenes [13] = experiment: Potency index, ratio of MIC for oxacillin sodium to MIC for test compound against penicillin-susceptible Streptococcus pyogenes clinical isolates incubated for 24 hrs by tube-dilution method; format: functional
Pseudomonas aeruginosa [14] = experiment: Inhibition of FtsZ in penicillin-susceptible Pseudomonas aeruginosa ATCC 27853 assessed as lowest drug concentration causing inhibition of cell division incubated for 5 hrs by phase-contrast light microscopy; procedure, shortened: as §2
Pseudomonas aeruginosa [15] = experiment: Antibacterial activity against penicillin-susceptible Pseudomonas aeruginosa ATCC 27853 incubated for 24 hrs by tube-dilution method; format: functional; details: ATCC 27853, 24 h; procedure, shortened: as §1
Bacillus subtilis [16] = experiment: Potency index, ratio of MIC for sanguinarine to MIC for test compound against penicillin-susceptible Bacillus subtilis ATCC 9372 incubated for 24 hrs by tube-dilution method; format: functional
Bacillus subtilis [17] = experiment: Potency index, ratio of MIC for curcumin to MIC for test compound against penicillin-susceptible Bacillus subtilis ATCC 9372 incubated for 24 hrs by tube-dilution method; format: functional
Streptococcus pyogenes [18] = experiment: Potency index, ratio of MIC for sanguinarine to MIC for test compound against penicillin-susceptible Streptococcus pyogenes clinical isolates incubated for 24 hrs by tube-dilution method; format: functional
Staphylococcus aureus [19] = experiment: Inhibition of FtsZ in penicillin-susceptible Staphylococcus aureus ATCC 25923 assessed as lowest drug concentration causing inhibition of cell division incubated for 5 hrs by phase-contrast light microscopy; procedure, shortened: as §2
Staphylococcus aureus [20] = experiment: Inhibition of FtsZ in penicillin-susceptible Staphylococcus aureus ATCC 25923 assessed as inhibition of cell division at […] incubated for 5 hrs by phase-contrast light microscopy
Bacillus subtilis [21] = experiment: Inhibition of FtsZ in penicillin-susceptible Bacillus subtilis ATCC 9372 assessed as inhibition of cell division at […] incubated for 5 hrs by phase-contrast light microscopy

Compound	MIC [1]	MIC (Staphylococcus aureus [2])	MIC (Staphylococcus aureus [3])	MIC (Bacillus subtilis [4])	MIC (Escherichia coli [5])	MIC (Escherichia coli [6])	MIC (Streptococcus pyogenes [7])	Ratio (Bacillus subtilis [8])	MIC (Staphylococcus aureus [9])	MIC (Bacillus subtilis [10])	MIC (Streptococcus pyogenes [11])	Activity (Sus scrofa)	Ratio (Bacillus subtilis [12])	Ratio (Streptococcus pyogenes [13])	MIC (Pseudomonas aeruginosa [14])	MIC (Pseudomonas aeruginosa [15])	Ratio (Bacillus subtilis [16])	Ratio (Bacillus subtilis [17])	Ratio (Streptococcus pyogenes [18])	MIC (Staphylococcus aureus [19])	other results
Cc1cccc2c3ccccc3c[n+](C)c12.[Cl-]	128 µg/mL	4 µg/mL	128 µg/mL	4 µg/mL	> 128 µg/mL	> 128 µg/mL	4 µg/mL	2	> 128 µg/mL	4 µg/mL	8 µg/mL	inactive	2	4	> 128 µg/mL	> 128 µg/mL	2	8	2	128 µg/mL	–
CCCCc1ccc2c(c1)c1ccccc1c[n+]2C.[Cl-]	> 128 µg/mL	8 µg/mL	64 µg/mL	4 µg/mL	> 128 µg/mL	128 µg/mL	8 µg/mL	–	> 128 µg/mL	4 µg/mL	8 µg/mL	inactive	–	–	> 128 µg/mL	> 128 µg/mL	–	–	–	64 µg/mL	–
C[n+]1cc2ccccc2c2ccccc21.[Cl-]	> 128 µg/mL	32 µg/mL	> 128 µg/mL	16 µg/mL	> 128 µg/mL	> 128 µg/mL	32 µg/mL	–	> 128 µg/mL	16 µg/mL	32 µg/mL	inactive	–	–	128 µg/mL	128 µg/mL	–	–	–	> 128 µg/mL	–
C[n+]1cc2ccccc2c2cccc(OC(F)(F)F)c21.[Cl-]	32 µg/mL	8 µg/mL	16 µg/mL	4 µg/mL	> 128 µg/mL	> 128 µg/mL	4 µg/mL	2	64 µg/mL	4 µg/mL	8 µg/mL	inactive	2	4	> 128 µg/mL	> 128 µg/mL	2	8	2	16 µg/mL	inhibition (Staphylococcus aureus [20]): Active; inhibition (Bacillus subtilis [21]): Active
COc1cc(OC)c2c(c1)c1ccccc1c[n+]2C.[Cl-]	64 µg/mL	4 µg/mL	128 µg/mL	2 µg/mL	> 128 µg/mL	> 128 µg/mL	4 µg/mL	2	32 µg/mL	4 µg/mL	8 µg/mL	inactive	2	4	128 µg/mL	> 128 µg/mL	2	8	2	128 µg/mL	–
C[n+]1cc2ccccc2c2cc(C(C)(C)C)ccc21.[Cl-]	128 µg/mL	16 µg/mL	64 µg/mL	8 µg/mL	> 128 µg/mL	128 µg/mL	16 µg/mL	–	> 128 µg/mL	8 µg/mL	16 µg/mL	inactive	–	–	> 128 µg/mL	> 128 µg/mL	–	–	–	64 µg/mL	–
COc1ccc2c(c1)c1ccccc1c[n+]2C.[Cl-]	64 µg/mL	8 µg/mL	> 128 µg/mL	8 µg/mL	> 128 µg/mL	> 128 µg/mL	8 µg/mL	–	128 µg/mL	8 µg/mL	16 µg/mL	inactive	–	–	> 128 µg/mL	> 128 µg/mL	–	–	–	> 128 µg/mL	–
O=C(O)c1cn(C2CC2)c2cc(N3CCNCC3)c(F)cc2c1=O [CIPROFLOXACIN]	–	–	32 µg/mL (≈ 96.6 µM)	–	–	–	–	–	4 µg/mL (≈ 12.1 µM)	8 µg/mL (≈ 24.1 µM)	–	–	–	–	–	–	–	–	–	–	–
C[n+]1cc2ccccc2c2cc(Cl)ccc21.[Cl-]	> 128 µg/mL	32 µg/mL	> 128 µg/mL	16 µg/mL	128 µg/mL	128 µg/mL	32 µg/mL	–	> 128 µg/mL	16 µg/mL	32 µg/mL	inactive	–	–	> 128 µg/mL	> 128 µg/mL	–	–	–	> 128 µg/mL	–
